Source: ChEMBL document CHEMBL1125495, “Inhibitors of human renin with C-termini derived from amides and esters of alpha-mercaptoalkanoic acids” (J Med Chem, 1992)
One block for each compound: values may come before it.

Assays:
Renin = target: T1, Renin (Homo sapiens, UniProt P00797); assay: Inhibition of human plasma renin; format: cell-free
T1 sequence (P00797 whole entry): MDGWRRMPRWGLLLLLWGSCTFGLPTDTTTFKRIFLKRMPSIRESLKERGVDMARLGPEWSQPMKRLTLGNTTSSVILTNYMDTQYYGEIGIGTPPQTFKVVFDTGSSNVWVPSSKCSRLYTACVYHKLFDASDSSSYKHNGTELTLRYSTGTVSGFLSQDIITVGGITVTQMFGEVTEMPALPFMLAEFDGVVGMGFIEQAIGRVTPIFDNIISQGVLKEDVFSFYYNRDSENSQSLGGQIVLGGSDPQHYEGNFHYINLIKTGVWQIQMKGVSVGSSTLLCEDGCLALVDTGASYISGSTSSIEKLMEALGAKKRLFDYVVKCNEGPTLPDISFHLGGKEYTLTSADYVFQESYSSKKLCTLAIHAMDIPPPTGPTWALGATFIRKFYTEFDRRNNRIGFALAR

Rhesus monkey [1] = assay: Half life of hypotensive effect in sodium deficient rhesus monkeys after iv administration (dose 0.99 mg/kg).; format: functional, organism-based; design: dose 0.99 mg/kg; settings: Cercopithecidae
In short: (§1)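 Conscious male and female rhesus monkeys (N = 2) with chronic arterial access ports for direct MAP and heart-rate monitoring, and venous catheters for dosing. Animals were kept on a low-sodium diet, given furosemide the evening before, and fasted 18 h before and during the study. Compound was given iv in 0.05% acetic acid/5% dextrose/H2O, 20 min after a vehicle control dose. Peak changes were averaged, and the hypotensive half-life was read from time plots.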

Rhesus monkey [2] = assay: In vivo effect on heart rate(peak deltaHR) in sodium deficient rhesus monkeys after iv administration (dose 0.99 mg/kg).; format: functional, Cercopithecidae; in short: as §1
Rhesus monkey [3] = assay: In vivo effect on mean arterial pressure(peak deltaMAP) in sodium deficient rhesus monkeys after iv administration (dose 0.99 mg/kg).; format: functional, Cercopithecidae, Artery; in short: as §1
Renin (Homo sapiens) [4] = target: T2, Renin (Homo sapiens) (UniProt P00797); settings: Cercopithecidae; at 0.99 mg/kg
T2 sequence (whole entry): T1 sequence (P00797 whole entry)

Renin (Homo sapiens) [5] = target: T2, Renin (Homo sapiens); assay: In vivo inhibition of plasma renin activity in sodium deficient rhesus monkeys after iv administration (dose 0.63 mg/kg, determined at peak deltaMAP).; format: functional, organism-based; design: dose 0.63 mg/kg; settings: Cercopithecidae; target entry is the homologue from another species; at 0.63 mg/kg
In short: (§2)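 Sodium-deficient rhesus monkeys (N = 2) were kept on a low-sodium diet, given furosemide the evening before, and fasted 18 h. Compound was given iv through a venous catheter in 0.05% acetic acid/5% dextrose/H2O, 20 min after vehicle. Blood was drawn periodically via an arterial access port for plasma renin activity. Percent inhibition was taken at peak ΔMAP.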

Rhesus monkey [6] = assay: Half life of hypotensive effect in sodium deficient rhesus monkeys after iv administration (dose 0.63 mg/kg).; format: functional, organism-based; design: dose 0.63 mg/kg; settings: Cercopithecidae; in short: as §1
Rhesus monkey [7] = assay: In vivo effect on heart rate(peak deltaHR) in sodium deficient rhesus monkeys after iv administration (dose 0.63 mg/kg).; format: functional, Cercopithecidae; in short: as §1
Rhesus monkey [8] = assay: In vivo effect on mean arterial pressure(peak deltaMAP) in sodium deficient rhesus monkeys after iv administration (dose 0.63 mg/kg).; format: functional, Cercopithecidae, Artery; in short: as §1
Renin (Homo sapiens) [9] = target: T2, Renin (Homo sapiens); assay: In vivo inhibition of plasma renin activity in sodium deficient rhesus monkeys after iv administration (dose 0.26 mg/kg, determined at peak deltaMAP).; format: functional, organism-based; design: dose 0.26 mg/kg; settings: Cercopithecidae, target entry is the homologue from another species, at 0.26 mg/kg; in short: as §2
Rhesus monkey [10] = assay: Half life of hypotensive effect in sodium deficient rhesus monkeys after iv administration (dose 0.26 mg/kg).; format: functional, organism-based; design: dose 0.26 mg/kg; settings: Cercopithecidae; in short: as §1
Rhesus monkey [11] = assay: In vivo effect on heart rate(peak deltaHR) in sodium deficient rhesus monkeys after iv administration (dose 0.26 mg/kg).; format: functional, Cercopithecidae; in short: as §1
Rhesus monkey [12] = assay: In vivo on mean arterial pressure(peak deltaMAP) in sodium deficient rhesus monkeys after iv administration (dose 0.26 mg/kg).; format: functional, Cercopithecidae, Artery; in short: as §1
Renin (Homo sapiens) [13] = target: T2, Renin (Homo sapiens); assay: In vivo inhibition of plasma renin activity in sodium deficient rhesus monkeys after iv administration (dose 0.43 mg/kg, determined at peak deltaMAP).; format: functional, organism-based; design: dose 0.43 mg/kg; settings: Cercopithecidae, target entry is the homologue from another species, at 0.43 mg/kg; in short: as §2
Rhesus monkey [14] = assay: Half life of hypotensive effect in sodium deficient rhesus monkeys after iv administration (dose 0.43 mg/kg).; format: functional, organism-based; design: dose 0.43 mg/kg; settings: Cercopithecidae; in short: as §1
Rhesus monkey [15] = assay: In vivo effect on heart rate(peak deltaHR) in sodium deficient rhesus monkeys after iv administration (dose 0.43 mg/kg).; format: functional, Cercopithecidae; in short: as §1
Rhesus monkey [16] = assay: In vivo effect on mean arterial pressure(peak deltaMAP) in sodium deficient rhesus monkeys after iv administration (dose 0.43 mg/kg).; format: functional, Cercopithecidae, Artery; in short: as §1

IC50 (Renin): 77 nM
SMILES: CC(C)CC(C(=O)NCCN1CCOCC1)S(=O)(=O)C[C@H](O)[C@H](CC1CCCCC1)NC(=O)[C@H](Cc1c[nH]cn1)NC(=O)[C@H](Cc1ccccc1)NC(=O)OC(C)(C)C (some centres not stated)

inhibition (Renin (Homo sapiens) [4]): 88%
SMILES: CC(C)(C)OC(=O)N[C@@H](Cc1ccccc1)C(=O)N[C@@H](Cc1c[nH]cn1)C(=O)N[C@@H](CC1CCCCC1)[C@@H](O)CSCC(=O)NCc1ccncc1
T1/2 (Rhesus monkey [1]): < 10 min
Peak deltaHR (Rhesus monkey [2]): -26 beats min-1
Peak deltaMAP (Rhesus monkey [3]): -16 mmHg

inhibition (Renin (Homo sapiens) [5]): 87%
SMILES: CCOC(=O)CSC[C@H](O)[C@H](CC1CCCCC1)NC(=O)[C@H](Cc1c[nH]cn1)NC(=O)[C@H](Cc1ccccc1)NC(=O)OC(C)(C)C
T1/2 (Rhesus monkey [6]): < 10 min
Peak deltaHR (Rhesus monkey [7]): -23 beats min-1
Peak deltaMAP (Rhesus monkey [8]): -15 mmHg

IC50 (Renin): 9.4 nM
SMILES: CC(C)(C)OC(=O)N[C@@H](Cc1ccccc1)C(=O)N[C@@H](Cc1cnc[nH]1)C(=O)N[C@@H](CC1CCCCC1)[C@@H](O)CS(=O)(=O)CC(=O)NCCN1CCOCC1

inhibition (Renin (Homo sapiens) [9]): 93%
IC50 (Renin): 29 nM
SMILES: CC(C)(C)OC(=O)N[C@@H](Cc1ccccc1)C(=O)N[C@@H](Cc1c[nH]cn1)C(=O)N[C@@H](CC1CCCCC1)[C@@H](O)CSCC(=O)NC1CN2CCC1CC2 (some centres not stated)
T1/2 (Rhesus monkey [10]): < 10 min
Peak deltaHR (Rhesus monkey [11]): -18 beats min-1
Peak deltaMAP (Rhesus monkey [12]): -20 mmHg

IC50 (Renin): 40 nM
SMILES: CC(C)(C)OC(=O)N[C@@H](Cc1ccccc1)C(=O)N[C@@H](Cc1cnc[nH]1)C(=O)N[C@@H](CC1CCCCC1)[C@@H](O)CSCC(=O)NCCN1CCOCC1

IC50 (Renin): 20 nM
SMILES: CN1CCN(C(=O)CS(=O)(=O)C[C@H](O)[C@H](CC2CCCCC2)NC(=O)[C@H](Cc2c[nH]cn2)NC(=O)[C@H](Cc2ccccc2)NC(=O)OC(C)(C)C)CC1

inhibition (Renin (Homo sapiens) [13]): 90%
SMILES: CC(C)(C)OC(=O)N[C@@H](Cc1ccccc1)C(=O)N[C@@H](Cc1c[nH]cn1)C(=O)N[C@@H](CC1CCCCC1)[C@@H](O)CSCC(=O)NCCN1CCOCC1
T1/2 (Rhesus monkey [14]): < 10 min
Peak deltaHR (Rhesus monkey [15]): -26 beats min-1
Peak deltaMAP (Rhesus monkey [16]): -20.5 mmHg

IC50 (Renin): 19 nM
SMILES: CC(C)(C)OC(=O)N[C@@H](Cc1ccccc1)C(=O)N[C@@H](Cc1cnc[nH]1)C(=O)N[C@@H](CC1CCCCC1)[C@@H](O)C[S+]([O-])CC(=O)NCCN1CCOCC1 (some centres not stated)
